Bioassay records (PubChem BioAssay)
Xi reactivation: reactivates the inactive X chromosome in mouse fibroblasts | XiGFP mouse fibroblasts, % GFP-positive cells imaging, 3 d; cells co-treated with 5-aza-dC sensitizer; scaled so ellipticine positive control = 100% | activation, % at 7.58 µM | actives 0.055% (n = 360,000) | AID 743238;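 active means mean normalized replicate activation at least 10% and every replicate at or above 10%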
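Material: XiGFP fibroblasts, SV40-immortalized; Buffer or medium: DMEM containing 5-aza-dC; Compound dosing: single point; Times: 3 days compound exposure.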
PglD DTNB: blocks C. jejuni PglD acetyltransferase activity; purified PglD enzyme, DTNB colorimetric CoA detection; inhibition, % at 12.5 µM; actives 0.098% (n = 360,000); in the data active means inhibition above about 16%, passing the limit was not always enough
E-sel inducer: induces E-selectin expression in human endothelial cells; HUVEC E-selectin immunofluorescence imaging; normalized: neutral wells 0, TNF-alpha wells 100; P16581; actives 0.37% (n = 260,000); activation, % at 7.58 µM;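 active means mean E-selectin-positive cell signal at least 10% of the positive control, reached in at least 60% of replicates, without over 20% cell loss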
Target sequence (P16581 whole entry, looked up): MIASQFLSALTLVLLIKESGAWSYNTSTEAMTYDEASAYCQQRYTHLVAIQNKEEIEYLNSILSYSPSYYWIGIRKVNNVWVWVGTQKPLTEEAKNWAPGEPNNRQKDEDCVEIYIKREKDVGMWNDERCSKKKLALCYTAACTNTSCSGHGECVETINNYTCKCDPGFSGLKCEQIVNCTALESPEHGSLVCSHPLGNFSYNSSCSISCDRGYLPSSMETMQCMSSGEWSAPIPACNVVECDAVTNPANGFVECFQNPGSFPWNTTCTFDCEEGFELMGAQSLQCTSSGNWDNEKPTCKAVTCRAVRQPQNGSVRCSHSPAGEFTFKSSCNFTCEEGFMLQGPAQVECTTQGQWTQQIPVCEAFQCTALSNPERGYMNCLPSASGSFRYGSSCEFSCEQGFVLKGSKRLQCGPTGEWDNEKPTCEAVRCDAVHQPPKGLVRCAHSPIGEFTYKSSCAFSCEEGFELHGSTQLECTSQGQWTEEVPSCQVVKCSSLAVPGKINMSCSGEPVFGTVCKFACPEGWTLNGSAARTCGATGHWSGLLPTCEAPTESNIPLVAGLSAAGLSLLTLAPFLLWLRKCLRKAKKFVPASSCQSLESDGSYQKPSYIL
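Test system – human umbilical vein endothelial cells (HUVEC), E-selectin induction · Input – 3,000 HUVEC seeded per well · Buffer or medium – EGM-2, gelatin · Compound dosing – single-point compound dose · Detection – immunofluorescence imaging · Measure – percent E-selectin-positive cells · Controls – TNF-alpha high, DMSO low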
DENV2 CPE rescue: DENV2-induced cell death inhibition; DENV2-infected cells, cytopathic effect rescue, plate reader; CPE inhibition, % at 9.99 µM; actives 1.7% (n = 350,000); AID 651640; in the data active means CPE inhibition above about 20%, passing the limit was not always enough; tested in BHK-21 cells
Statin myotox sup: protects C2C12 myotubes from simvastatin toxicity. ATP luminescence, 48 h; scaled: DMSO 0, geranylgeraniol control 100. rescue of ATP level, % at 7.49 µM. actives 0.78% (n = 330,000). AID 602340;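 active means mean ATP rescue above about 67%, or every replicate alone reaching that limit, limit read from the data, passing the limit was not always enough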;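 further: myotubes were challenged with 10 µM simvastatin during compound exposure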
FGF22 binding: FGF22 (human) thermal shift binding. recombinant FGF22 thermal shift, SYPRO orange fluorescence; percent of sucrose octasulfate shift, DMSO zero. activity (Tm shift, normalised), % at 9.99 µM. actives 1.5% (n = 340,000);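 active means mean Tm shift, scaled 0 neutral to 100 positive control, at about 1.3% or above, every replicate too, limit read from the data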
A number is an active result. Hits are enriched below; roughly 3.3% of the tested compounds scored in any of these assays.

Screening CCOC(=O)NCN1C(=O)C2C3C=CC(C3)C2C1=O (stereo not given) returned PglD DTNB inactive and Statin myotox sup inactive.
For NC(=O)COC(=O)C(Cc1ccccc1)NS(=O)(=O)c1ccccc1F (stereo not given) the results were PglD DTNB inactive and Statin myotox sup 109.3.
Screening Cc1ccc(S(=O)(=O)CCSC(=N)N)cc1 returned Xi reactivation inactive, PglD DTNB inactive, Statin myotox sup inactive and FGF22 binding 44.
For C[C@H](CO)N1C[C@H](C)[C@@H](CN(C)C(=O)CN(C)C)Oc2ncc(C#Cc3cccnc3)cc2C1=O the results were Xi reactivation inactive, PglD DTNB inactive, E-sel inducer inactive, DENV2 CPE rescue inactive, Statin myotox sup inactive and FGF22 binding inactive.
For O=C(c1ccccc1)N(CCCl)C(=O)N(CCCl)C(=O)c1ccccc1 the results were Xi reactivation inactive, PglD DTNB inactive, E-sel inducer inactive, DENV2 CPE rescue inactive and FGF22 binding inactive.
Screening S=c1cnc2ccccc2[nH]1 returned Xi reactivation inactive, DENV2 CPE rescue inconclusive and FGF22 binding 43.2.
For c1ccc(CNc2nc(-c3cccnc3)nc3ccccc23)cc1 the results were Xi reactivation inactive, PglD DTNB inactive, E-sel inducer inactive, DENV2 CPE rescue inactive, Statin myotox sup inactive and FGF22 binding inactive.
`C[C@H](CO)N1C[C@H](C)[C@H](CN(C)C(=O)Nc2ccccc2)Oc2ccc(NC(=O)Nc3ccc4c(c3)OCO4)cc2CC1=O` gave Xi reactivation inactive, PglD DTNB inactive, E-sel inducer inactive, DENV2 CPE rescue inactive, Statin myotox sup inactive and FGF22 binding inactive.
Screening N#Cc1ccc(-c2ccc(OCC(=O)NN=Cc3ccncc3)cc2)cc1 returned Xi reactivation inactive, DENV2 CPE rescue 30 and FGF22 binding inactive.
Screening C[C@@H]1CN([C@@H](C)CO)C(=O)c2cccc(NC(=O)Nc3cccc4ccccc34)c2O[C@H]1CN(C)S(=O)(=O)c1cn(C)cn1 returned Xi reactivation inactive and E-sel inducer inactive.
Screening CCCN(C)C[C@@H]1OCCCC[C@@H](C)Oc2ccc(NC(=O)Nc3ccc(C(F)(F)F)cc3)cc2C(=O)N([C@H](C)CO)C[C@@H]1C returned Xi reactivation inactive, PglD DTNB inactive, E-sel inducer inactive, DENV2 CPE rescue 28 and FGF22 binding inactive.
Screening COc1ccc(NC(=O)COc2ccc(Br)cc2)c(OC)c1 returned Xi reactivation inactive, PglD DTNB inactive, E-sel inducer inactive, DENV2 CPE rescue inactive, Statin myotox sup inactive and FGF22 binding inactive.
CCN1[C@@H]2c3ccc(-c4ccccc4)c(=O)n3C[C@H]1[C@H](CO)[C@H]2C(=O)Nc1ccccc1 was read as Xi reactivation inactive, PglD DTNB inactive, E-sel inducer inactive, DENV2 CPE rescue inactive, Statin myotox sup inactive and FGF22 binding inactive.
C[C@H]1CCCCO[C@H](CN(C)C(=O)Nc2ccc(C(F)(F)F)cc2)[C@@H](C)CN([C@@H](C)CO)C(=O)c2cc(NC(=O)c3ccncc3)ccc2O1 was read as Xi reactivation inactive, PglD DTNB inactive, E-sel inducer inactive and DENV2 CPE rescue inactive.
Screening C[C@@H]1CN([C@H](C)CO)C(=O)c2cccc(NS(=O)(=O)c3cccs3)c2O[C@H]1CN(C)C(=O)Nc1ccc(C(F)(F)F)cc1 returned PglD DTNB inactive, DENV2 CPE rescue inactive, Statin myotox sup 73.5 and FGF22 binding inactive.
Screening CC(C)CC#Cc1ccc2c(c1)O[C@H](CN(C)C(=O)c1ccccn1)[C@H](C)CN([C@@H](C)CO)S2(=O)=O returned Xi reactivation inactive, PglD DTNB inactive, E-sel inducer inactive, DENV2 CPE rescue inactive, Statin myotox sup inactive and FGF22 binding inactive.
For NS(=O)(=O)c1ccc(CCNC(=O)CCCNC(=O)c2ccc(Cl)cc2)cc1 the results were Xi reactivation inactive, PglD DTNB inactive, E-sel inducer inactive, DENV2 CPE rescue inactive, Statin myotox sup inactive and FGF22 binding inactive.
`COc1ccc(CC(=O)NNC(=O)COc2ccc(C)cc2)cc1S(=O)(=O)N1CCOCC1` gave Xi reactivation inactive, PglD DTNB inactive, E-sel inducer inactive, DENV2 CPE rescue 40.3, Statin myotox sup inactive and FGF22 binding inactive.
`C=C(C)CCC(C)N1CCC(n2nccc2NC(=O)CCOc2ccccc2)CC1` (stereo not given) gave Xi reactivation inactive, PglD DTNB inactive, E-sel inducer 44, DENV2 CPE rescue inactive, Statin myotox sup inactive and FGF22 binding inactive.
Screening CCCNC(=O)N1[C@@H](C#N)[C@H](c2ccccc2)[C@@H]1CO returned Xi reactivation inactive, PglD DTNB inactive, E-sel inducer inactive, DENV2 CPE rescue inactive, Statin myotox sup inactive and FGF22 binding inactive.
CCN(CC)S(=O)(=O)c1ccc2[nH]c(=O)cc(C(=O)NCC(c3ccco3)N3CCCC3)c2c1 (stereo not given) was read as Xi reactivation inactive, E-sel inducer inactive, DENV2 CPE rescue 26.7, Statin myotox sup inactive and FGF22 binding inactive.
For CN(C(=O)COC(=O)CSc1ccc([N+](=O)[O-])cc1)c1ccccc1 the results were Xi reactivation inactive, PglD DTNB inactive, E-sel inducer inactive, DENV2 CPE rescue 36, Statin myotox sup inactive and FGF22 binding inactive.
Screening O=C1[C@H]2[C@@H](/C=C/c3ccccc3)N3C(=O)CN(CCO)C(=O)[C@@]3(Cc3ccccc3)[C@H]2C(=O)N1c1ccccc1 returned Xi reactivation inactive, PglD DTNB inactive, E-sel inducer inactive, DENV2 CPE rescue 56, Statin myotox sup inactive and FGF22 binding inactive.
Screening CCCNC(=O)N[C@H]1C=C[C@H](CC(=O)NC2CCC2)O[C@H]1CO returned Xi reactivation inactive, PglD DTNB inactive, E-sel inducer inactive, DENV2 CPE rescue 26, Statin myotox sup inactive and FGF22 binding inactive.
`CC(=O)N1c2ccc(S(=O)(=O)NCCC(=O)NCc3ccc(F)cc3)cc2CC1C` (stereo not given) gave Xi reactivation inactive, PglD DTNB inactive, DENV2 CPE rescue inactive, Statin myotox sup 87 and FGF22 binding inactive.
CC(C)c1ccc(CNc2nc3nc4c(c(=O)n3[nH]2)CCC4)cc1 was read as Xi reactivation inactive, PglD DTNB inactive, DENV2 CPE rescue inactive, Statin myotox sup 111 and FGF22 binding inactive.
For Cc1cccc(-n2nc(CC#N)c(C#N)c2N)c1 the results were Xi reactivation inactive, DENV2 CPE rescue inactive and FGF22 binding 44.
C[C@H]1CN([C@@H](C)CO)C(=O)Cc2cc(NC(=O)Nc3ccc4c(c3)OCO4)ccc2O[C@@H]1CN(C)C was read as Xi reactivation inactive, PglD DTNB inactive, E-sel inducer 232.9, DENV2 CPE rescue inactive, Statin myotox sup inactive and FGF22 binding inactive.
`COc1ccc2c3c([nH]c2c1)[C@H](CO)N(C(=O)CN1CCOCC1)CC31CN(C(=O)NC(C)C)C1` gave Xi reactivation inactive, E-sel inducer inactive, DENV2 CPE rescue inactive and FGF22 binding inactive.
